What is called kcat/Km is the turnover number divided by the Michaelis constant. In general, Km refers to the substrate concentration at which the rate is half of its maximum.

Assay [1] deals with Mycobacterium tuberculosis. As to the kind of experiment: Activity at Mycobacterium tuberculosis beta lactamase BlaC expressed in Escherichia coli assessed as ratio of Kcat to Km by spectrophotometric method. The method, boiled down:
(§1)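 BlaC produced in E. coli, purified by Ni-NTA affinity and size-exclusion chromatography. Carbapenem hydrolysis followed spectrophotometrically in 100 mM MES buffer, pH 6.4, at 20 °C. Direct determination of kcat and Km for substrates with Km above 10 μM. For the other compounds, kcat and Km were obtained by competition against the reporter substrate nitrocefin.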

Assay [2] has as its system Mycobacterium tuberculosis. As to the kind of experiment: Activity at Mycobacterium tuberculosis beta lactamase BlaC expressed in Escherichia coli by spectrophotometric method. In a few lines:
as §1

Assay [3] concerns Mycobacterium tuberculosis. Briefly: Inhibition of Mycobacterium tuberculosis LdtMt1 expressed in Escherichia coli assessed as efficiency of acylation reaction by measuring ratio of K2 to Kapp by stopped-flow spectrofluorimetric method. In a few lines:
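His-tagged LdtMt1 expressed in E. coli and purified by Ni2+-NTA affinity, then by size-exclusion chromatography in 100 mM sodium phosphate pH 6.4 with 300 mM NaCl. Inactivation kinetics measured by stopped-flow spectrofluorimetry in 100 mM sodium phosphate, pH 6.0, at 10 °C. k1, k2 and k2/Kapp were calculated from the fluorescence kinetics.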

Consider `CC(c1ccc(C(=O)O)cc1)n1cc(CCSC2=C(C(=O)O)N3C(=O)[C@H]([C@@H](C)O)[C@H]3[C@H]2C)nn1` (some centres not stated), for which, in assay [1], the kcat/Km is 3200 M⁻¹ s⁻¹. For the same compound, the Km in assay [2] came to 47 µM. In addition, the Ratio in assay [3] was determined as 29000 M⁻¹ s⁻¹.
Take `C[C@@H](O)[C@H]1C(=O)N2C(C(=O)O)=C(S[C@@H]3CN[C@H](C(=O)N(C)C)C3)[C@H](C)[C@H]12`: the kcat/Km in assay [1] was 1000 M⁻¹ s⁻¹. Also, in assay [2], the Km stood at 0.92 µM. In assay [3], the Ratio turned out to be 1300 M⁻¹ s⁻¹.
On the same counts, the results for `C[C@@H](O)[C@H]1C(=O)N2C(C(=O)O)=C(SCCc3ccccc3)[C@H](C)[C@H]12` are 360 M⁻¹ s⁻¹, 1.5 µM and 39000 M⁻¹ s⁻¹.
Regarding `C[C@@H](O)[C@H]1C(=O)N2C(C(=O)O)=C(SCCc3cn(-c4ccccc4)nn3)[C@H](C)[C@H]12`, in assay [1], the kcat/Km is 2100 M⁻¹ s⁻¹. In addition, the Michaelis constant (Km) in assay [2] is 0.31 µM. In addition, the Ratio in assay [3] turned out to be 26000 M⁻¹ s⁻¹.
For `CCSC1=C(C(=O)O)N2C(=O)[C@H]([C@@H](C)O)[C@H]2[C@H]1C` the same measures were 3700 M⁻¹ s⁻¹, 11 µM and 10800 M⁻¹ s⁻¹.
On the same counts, the results for `C[C@@H](O)[C@H]1C(=O)N2C(C(=O)O)=C(S[C@@H]3CN[C@H](CNS(N)(=O)=O)C3)[C@H](C)[C@H]12` are 1500 M⁻¹ s⁻¹, 0.46 µM and 1500 M⁻¹ s⁻¹.
With `C[C@@H](O)[C@H]1C(=O)N2C(C(=O)O)=C(SCCN)[C@H](C)[C@H]12`, the kcat/Km in assay [1] was 320 M⁻¹ s⁻¹. For the same compound, the Km in assay [2] turned out to be 3.5 µM. The Ratio in assay [3] was 3600 M⁻¹ s⁻¹.
Regarding `C[C@@H](O)[C@H]1C(=O)N2C(C(=O)O)=C(SCCc3cn(-c4cccc(C(=O)O)c4)nn3)[C@H](C)[C@H]12`, the kcat/Km in assay [1] came out at 13000 M⁻¹ s⁻¹. Further, in assay [2], the Km came out at 19 µM. Moreover, the Ratio in assay [3] came out at 36000 M⁻¹ s⁻¹.
On the same counts, the results for `CCSC1=C(C(=O)O)N2C(=O)[C@H]([C@@H](C)OC(=O)c3ccccc3)[C@H]2[C@H]1C` are 1500 M⁻¹ s⁻¹, 1.2 µM and 3800 M⁻¹ s⁻¹.
For `C[C@@H](O)[C@H]1C(=O)N2C(C(=O)O)=C(SCCc3cn(-c4ccccc4C(=O)O)nn3)[C@H](C)[C@H]12`, the kcat/Km in assay [1] was 300 M⁻¹ s⁻¹. Moreover, in assay [2], the Km stood at 3.3 µM. For the same compound, the Ratio in assay [3] worked out at 26000 M⁻¹ s⁻¹.
On the same counts, the results for `CCSC1=C(C(=O)O)N2C(=O)[C@H]([C@@H](C)OC(=O)c3c(F)c(F)c(F)c(F)c3F)[C@H]2[C@H]1C` are 840 M⁻¹ s⁻¹, 1.4 µM and 25000 M⁻¹ s⁻¹.
On the same counts, the results for `C[C@@H](O)[C@H]1C(=O)N2C(C(=O)O)=C(SCCc3cn(CCCCC(=O)O)nn3)[C@H](C)[C@H]12` are 5700 M⁻¹ s⁻¹, 56 µM and 9600 M⁻¹ s⁻¹.
As for `C[C@@H](O)[C@H]1C(=O)N2C(C(=O)O)=C(S[C@@H]3CN[C@H](C(=O)Nc4cccc(C(=O)O)c4)C3)[C@H](C)[C@H]12`, the kcat/Km in assay [1] stood at 330 M⁻¹ s⁻¹. Further, the Michaelis constant (Km) in assay [2] worked out at 4.8 µM. The Ratio in assay [3] was 23000 M⁻¹ s⁻¹.
Turning to `C[C@@H](O)[C@H]1C(=O)N2C(C(=O)O)=C(SCCc3cn(CCc4c[nH]c5ccccc45)nn3)[C@H](C)[C@H]12`, the kcat/Km in assay [1] turned out to be 2000 M⁻¹ s⁻¹. Moreover, the Km in assay [2] came out at 0.17 µM. The Ratio in assay [3] was 28000 M⁻¹ s⁻¹.

Values taken from ChEMBL document CHEMBL3797045, “Routes of Synthesis of Carbapenems for Optimizing Both the Inactivation of L,D-Transpeptidase LdtMt1 of Mycobacterium tuberculosis and the Stability toward Hydrolysis by β-Lactamase BlaC” (J Med Chem, 2016).
